Measured values reported in ChEMBL document CHEMBL3232705, “Discovery of isoquinolinone indole acetic acids as antagonists of chemoattractant receptor homologous molecule expressed on Th2 cells (CRTH2) for the treatment of allergic inflammatory diseases” (J Med Chem, 2014).
pIC50: −log10 of the molar value. Activity calls are given as the source filed them. The calls are words filed in the database; no cut-off is given here.

What was measured:
[1] = Cmax in monkey at 10 mg/kg, po; format: ADME, organism-based, Macaca mulatta; set-up: dose 10 mg/kg, route oral; conditions: rhesus monkey, in vivo
Summary of the method: (§1)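 Single intravenous dose of 2 mg/kg and single oral dose of 10 mg/kg, given separately, in rat, dog and monkey. Clearance and half-life taken from the iv arm; Cmax from the oral arm.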

[2] = target: T1, Prostaglandin D2 receptor 2 (Homo sapiens, UniProt Q9Y5Y4); assay: Antagonist activity at human recombinant CRTh2 expressed in CHO-K1 cells by cAMP TR FRET assay; format: functional, cell-based
T1 sequence (Q9Y5Y4 whole entry): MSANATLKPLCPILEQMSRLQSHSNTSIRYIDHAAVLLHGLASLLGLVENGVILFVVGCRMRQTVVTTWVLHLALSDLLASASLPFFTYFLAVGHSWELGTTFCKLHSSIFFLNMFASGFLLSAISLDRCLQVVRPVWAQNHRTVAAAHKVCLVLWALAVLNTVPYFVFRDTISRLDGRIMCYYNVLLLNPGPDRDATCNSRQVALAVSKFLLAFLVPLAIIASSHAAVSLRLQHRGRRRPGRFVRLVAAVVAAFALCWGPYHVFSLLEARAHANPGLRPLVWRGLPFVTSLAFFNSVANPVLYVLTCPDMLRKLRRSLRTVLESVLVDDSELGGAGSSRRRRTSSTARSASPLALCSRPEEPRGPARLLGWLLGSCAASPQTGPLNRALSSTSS

Mus musculus [3] = assay: Antiallergic activity in house dust mite-induced allergic airway disease BALB/c mouse model assessed as reduction in airway inflammation at 40 mg/kg, po qd after 17 days; format: functional, organism-based; set-up: dose 40 mg/kg
Summary of the method: (§2)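 BALB/c mice given house dust mite intratracheally via a catheter passed through the vocal cords. Test article 40 mg/kg orally once daily; dexamethasone 1 mg/kg ip once daily as reference. Total and differential BAL cells (eosinophils, macrophages, lymphocytes, neutrophils) counted 72 h after HDM challenge. Mean ± SEM, Mann–Whitney U test.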

Rattus norvegicus = assay: Oral bioavailability; conditions: in vivo
[4] = Clearance in rat at 2 mg/kg, iv; format: ADME, organism-based; set-up: dose 2 mg/kg, route intravenous; conditions: in vivo; summary of the method: as §1
[5] = target: T2, Prostaglandin D2 receptor 2 (Mus musculus, UniProt Q9Z2J6); assay: Inhibition of mouse CRTH2 receptor
T2 sequence (Q9Z2J6 whole entry): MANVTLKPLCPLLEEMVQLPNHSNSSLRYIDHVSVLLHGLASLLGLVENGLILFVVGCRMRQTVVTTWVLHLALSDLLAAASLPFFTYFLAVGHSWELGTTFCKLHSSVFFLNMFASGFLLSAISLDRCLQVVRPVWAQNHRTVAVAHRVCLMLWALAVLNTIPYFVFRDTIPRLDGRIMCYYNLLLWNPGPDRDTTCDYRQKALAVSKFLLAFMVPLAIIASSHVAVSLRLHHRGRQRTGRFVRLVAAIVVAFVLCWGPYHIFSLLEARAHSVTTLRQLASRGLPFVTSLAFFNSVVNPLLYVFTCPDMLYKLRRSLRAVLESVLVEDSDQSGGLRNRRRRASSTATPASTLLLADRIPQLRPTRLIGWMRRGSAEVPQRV

[6] = Oral bioavailability in rat at 10 mg/kg; format: ADME, organism-based; conditions: in vivo
Mus musculus [7] = assay: Antiallergic activity in house dust mite-induced allergic airway disease BALB/c mouse model assessed as reduction in lymphocyte level in bronchoalveolar lavage fluid at 40 mg/kg, po after 72 hrs of HDM challenge; format: functional, organism-based; set-up: dose 40 mg/kg; conditions: Lung; summary of the method: as §2
[8] = Volume of distribution at steady state in rat at 2 mg/kg, iv; format: ADME, organism-based; set-up: dose 2 mg/kg, route intravenous; conditions: in vivo, read-out: Vdss
Ovis aries [9] = assay: Inhibition of Ascaris-induced airway bronchoconstriction in sheep assessed as inhibition of bronchoalveolar lavage fluid inflammation at 1 mg/kg, iv qd for 7 days; format: functional, organism-based; set-up: dose 1 mg/kg; conditions: Lung
Summary of the method: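 Sheep given 1 mg/kg iv once daily for 7 days before Ascaris suum allergen challenge. Early and late responses read as airway resistance above baseline, compared with each animal's historical untreated values. After the AHR measurement, three bronchi per sheep were lavaged for cell counts.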

Mus musculus [10] = assay: Antiallergic inflammatory activity in oxazolone induced contact hypersensitivity mouse model assessed as reduction ear swelling at 3 mg/kg, po prior to oxazolone and 7 hrs post challenge measured after 24 hrs; format: functional
Summary of the method: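 Mice sensitized on the shaved abdomen with 2% oxazolone in ethanol one week before challenge. Dosed orally 1 h before the left ear was challenged with 10 μL of 2% oxazolone (ethanol on the right ear as control), then redosed 7 h after challenge. Ear thickness measured by micrometer; swelling taken as 24 h post-challenge minus pre-challenge thickness. Unpaired t test.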

[11] = Clearance in dog at 2 mg/kg, iv; format: ADME, organism-based, Canis lupus familiaris; set-up: dose 2 mg/kg, route intravenous; conditions: in vivo; summary of the method: as §1
Mus musculus [12] = assay: Antiallergic activity in house dust mite-induced allergic airway disease BALB/c mouse model assessed as reduction in neutrophil level in bronchoalveolar lavage fluid at 40 mg/kg, po after 72 hrs of HDM challenge; format: functional, organism-based; set-up: dose 40 mg/kg; conditions: Lung; summary of the method: as §2
[13] = Oral bioavailability in dog at 10 mg/kg; format: ADME, organism-based, Canis lupus familiaris; conditions: in vivo
Mus musculus [14] = assay: Antiallergic activity in house dust mite-induced allergic airway disease BALB/c mouse model assessed as reduction in macrophage level in bronchoalveolar lavage fluid at 40 mg/kg, po after 72 hrs of HDM challenge; format: functional, organism-based; set-up: dose 40 mg/kg; conditions: Lung; summary of the method: as §2
[15] = Permeability in human Caco2 cells at pH 6.5; conditions: Caco-2, pH 6.5
Cytochrome P450 2D6 = Cytochrome P450 2D6 (Homo sapiens, UniProt P10635); assay: Inhibition of CYP2D6 (unknown origin); format: ADME
Sequence of Cytochrome P450 2D6 (P10635 whole entry): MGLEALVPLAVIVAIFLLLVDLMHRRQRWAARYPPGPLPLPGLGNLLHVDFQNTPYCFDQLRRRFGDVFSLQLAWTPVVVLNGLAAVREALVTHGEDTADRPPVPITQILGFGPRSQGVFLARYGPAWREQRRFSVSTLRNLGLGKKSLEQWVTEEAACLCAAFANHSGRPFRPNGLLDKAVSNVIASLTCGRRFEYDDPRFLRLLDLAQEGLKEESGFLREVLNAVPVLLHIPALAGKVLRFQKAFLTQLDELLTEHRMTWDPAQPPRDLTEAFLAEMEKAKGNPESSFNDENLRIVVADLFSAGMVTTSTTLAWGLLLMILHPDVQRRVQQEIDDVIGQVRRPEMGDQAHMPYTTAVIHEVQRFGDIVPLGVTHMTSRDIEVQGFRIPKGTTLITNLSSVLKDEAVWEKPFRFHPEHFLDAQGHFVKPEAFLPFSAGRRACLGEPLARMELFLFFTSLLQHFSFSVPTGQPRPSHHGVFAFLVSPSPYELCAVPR

Thromboxane A2 receptor = target: T3, Thromboxane A2 receptor (Homo sapiens, UniProt P21731); assay: Antagonist activity at TXA2 receptor (unknown origin) by FRET assay
T3 sequence (P21731 whole entry): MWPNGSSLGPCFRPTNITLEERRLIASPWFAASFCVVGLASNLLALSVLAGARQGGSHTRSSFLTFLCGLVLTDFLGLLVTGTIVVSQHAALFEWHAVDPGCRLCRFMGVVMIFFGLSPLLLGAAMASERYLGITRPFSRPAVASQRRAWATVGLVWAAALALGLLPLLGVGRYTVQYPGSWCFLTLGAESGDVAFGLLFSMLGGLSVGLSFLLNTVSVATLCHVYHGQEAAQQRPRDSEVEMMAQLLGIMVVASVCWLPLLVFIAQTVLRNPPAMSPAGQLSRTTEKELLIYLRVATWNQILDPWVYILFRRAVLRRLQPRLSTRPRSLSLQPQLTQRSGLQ

[16] = target: T1, Prostaglandin D2 receptor 2; assay: Binding affinity to human CRTH2 receptor
Summary of the method: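 Competitive binding assay at human CRTH2, measuring displacement of tritium-labeled PGD2 by test compound; IC50 derived.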

[17] = Clearance in monkey at 2 mg/kg, iv; format: ADME, organism-based, Macaca mulatta; set-up: dose 2 mg/kg, route intravenous; conditions: rhesus monkey, in vivo; summary of the method: as §1
Cytochrome P450 2C9 = Cytochrome P450 2C9 (Homo sapiens, UniProt P11712); assay: Inhibition of CYP2C9 (unknown origin); format: ADME
Sequence of Cytochrome P450 2C9 (P11712 whole entry): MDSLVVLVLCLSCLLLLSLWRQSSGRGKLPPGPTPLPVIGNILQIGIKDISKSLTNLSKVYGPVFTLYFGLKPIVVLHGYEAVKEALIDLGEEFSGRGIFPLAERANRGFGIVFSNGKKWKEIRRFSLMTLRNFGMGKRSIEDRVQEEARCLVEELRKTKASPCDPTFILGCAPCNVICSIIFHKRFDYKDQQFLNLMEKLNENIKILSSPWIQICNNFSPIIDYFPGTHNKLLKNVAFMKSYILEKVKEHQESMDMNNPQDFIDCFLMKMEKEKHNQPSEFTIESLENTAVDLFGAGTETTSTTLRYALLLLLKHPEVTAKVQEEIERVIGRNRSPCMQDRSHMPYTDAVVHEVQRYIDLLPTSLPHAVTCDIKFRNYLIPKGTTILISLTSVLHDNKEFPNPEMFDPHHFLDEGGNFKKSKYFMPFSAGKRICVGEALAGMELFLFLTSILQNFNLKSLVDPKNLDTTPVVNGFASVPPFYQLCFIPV

Cytochrome P450 3A4 = Cytochrome P450 3A4 (Homo sapiens, UniProt P08684); assay: Inhibition of CYP3A4 (unknown origin); format: ADME
Sequence of Cytochrome P450 3A4 (P08684 whole entry): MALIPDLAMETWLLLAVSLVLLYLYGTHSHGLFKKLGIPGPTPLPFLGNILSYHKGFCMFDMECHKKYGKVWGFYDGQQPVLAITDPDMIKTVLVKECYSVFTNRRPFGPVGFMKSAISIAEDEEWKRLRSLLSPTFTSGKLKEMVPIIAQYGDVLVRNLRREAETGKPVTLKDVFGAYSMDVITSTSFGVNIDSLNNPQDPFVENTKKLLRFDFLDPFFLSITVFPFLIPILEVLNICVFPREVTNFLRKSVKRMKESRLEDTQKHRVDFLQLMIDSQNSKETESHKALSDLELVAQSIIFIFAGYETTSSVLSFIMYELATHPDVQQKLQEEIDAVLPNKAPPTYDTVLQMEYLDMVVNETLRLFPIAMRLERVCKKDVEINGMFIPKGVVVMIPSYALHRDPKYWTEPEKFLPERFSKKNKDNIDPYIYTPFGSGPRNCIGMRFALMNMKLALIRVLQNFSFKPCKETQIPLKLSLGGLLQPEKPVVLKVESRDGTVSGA

Mus musculus [18] = assay: Antiallergic activity in house dust mite-induced allergic airway disease BALB/c mouse model assessed as reduction in eosinophil level in bronchoalveolar lavage fluid at 40 mg/kg, po after 72 hrs of HDM challenge; format: functional, organism-based; set-up: dose 40 mg/kg; conditions: Lung; summary of the method: as §2
Ovis aries [19] = assay: Inhibition of Ascaris-induced airway bronchoconstriction in sheep assessed as inhibition of late phase allergic airway bronchoconstriction at 3 mg/kg, iv bid; format: functional, organism-based; set-up: dose 3 mg/kg

Structure (SMILES): Cc1c(-c2cn(C(C)C)c(=O)c3ccccc23)c2cc(F)ccc2n1CC(=O)O
- Cmax [1]: 2970 ng/mL
- pIC50 [2]: 8.22
- inhibition (Mus musculus [3]): Active
- bioavailability (Rattus norvegicus): 35%
- clearance [4]: 18 mL/min/kg
- pIC50 [5]: 8.40
- bioavailability [6]: 20%
- inhibition (Mus musculus [7]): Active
- Vd [8]: 1.2 L/kg
- inhibition (Ovis aries [9]): Active
- inhibition in vivo at 3 mg/kg (Mus musculus [10]): 50.5%
- clearance [11]: 5.6 mL/min/kg
- inhibition (Mus musculus [12]): Active
- bioavailability [13]: 32%
- inhibition (Mus musculus [14]): inactive
- Papp [15]: 2.7 ×10⁻⁶ cm/s
- pIC50 (Cytochrome P450 2D6): < 4.00
- pIC50 (Thromboxane A2 receptor): < 6.00
- pIC50 [16]: 8.85
- clearance [17]: 6.1 mL/min/kg
- pIC50 (Cytochrome P450 2C9): 4.26
- pIC50 (Cytochrome P450 3A4): < 4.00
- inhibition (Mus musculus [18]): Active
- inhibition (Ovis aries [19]): Active
